Assay results from ChEMBL document CHEMBL3627646, “Synthesis and biological activity of amino acid derivatives of avarone and its model compound” (Bioorg Med Chem, 2015).
pIC50: −log10 of the molar value. Converted amounts (≈) assume the structure as drawn. The source made the active and inactive calls. The rule behind the calls is not given here.

Experiments:
HeLa [1] = experiment: Cell cycle arrest in human HeLa cells assessed as accumulation at G2/M phase at 2 time IC50 after 24 hrs using propidium iodide staining by cytofluorometric analysis; format: functional, cell-based
In short: (§1)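 Trypsinized, fixed in ice-cold 70% ethanol then held at −20 °C at least one week. Treated with RNase 100 µg/mL at 37 °C 30 min, stained with PI 40 µg/mL at least 30 min. Flow cytometry on ≥10,000 cells.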

HeLa [2] = experiment: Cell cycle arrest in human HeLa cells assessed as accumulation at G2/M phase at IC50 after 24 hrs using propidium iodide staining by cytofluorometric analysis; format: functional, cell-based; in short: as §1
Escherichia coli = experiment: Antibacterial activity against Escherichia coli ATCC 25922 after 24 hrs by microbroth double dilution method; format: functional; settings: ATCC 25922, 24 h
In short: (§2)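 Microbroth double dilution in Mueller Hinton broth; compound stock 10 mg/mL in DMSO serially halved across rows. Wells inoculated with 10 μL culture at 10^6 cells/mL, incubated 37 °C for 24 h. Amikacin row as positive control, DMSO row as negative control. MIC taken as lowest concentration inhibiting bacterial growth.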

Staphylococcus aureus = experiment: Antibacterial activity against Staphylococcus aureus ATCC 6538 after 24 hrs by microbroth double dilution method; format: functional; settings: ATCC 6538, 24 h; in short: as §2
Aspergillus brasiliensis = experiment: Antifungal activity against Aspergillus brasiliensis ATCC 16404 after 24 hrs by microbroth double dilution method; format: functional; settings: ATCC 16404, 24 h
Kocuria rhizophila = experiment: Antibacterial activity against Kocuria rhizophila ATCC 9341 after 24 hrs by microbroth double dilution method; format: functional; settings: ATCC 9341, 24 h; in short: as §2
A549 = experiment: Cytotoxicity against human A549 cells assessed as cell survival after 72 hrs by MTT assay; format: functional, cell-based; settings: A549, 72 h
In short: (§3)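 Cells seeded (HeLa 2000, MDA-MB-453 3000, others 5000 per well), treated 24 h later (K562 after 2 h). Five double-diluted final concentrations, 200–12.5 μM, from 10 mM DMSO stocks, in RPMI-1640 with 10% FBS, pH 7.2, 72 h. MTT 4 h at 37 °C, SDS added, A570 read next day. Survival relative to medium control; IC50 from survival curves; triplicate; cisplatin positive control.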

MDA-MB-453 = experiment: Cytotoxicity against human MDA-MB-453 cells assessed as cell survival after 72 hrs by MTT assay; format: functional, cell-based; settings: MDA-MB-453, 72 h; in short: as §3
[3] = Cytotoxicity against human Fem-X cells assessed as cell survival after 72 hrs by MTT assay; format: functional, cell-based; in short: as §3
Saccharomyces cerevisiae = experiment: Antifungal activity against Saccharomyces cerevisiae ATCC 9763 after 24 hrs by microbroth double dilution method; format: functional; settings: ATCC 9763, 24 h
K562 = experiment: Cytotoxicity against human K562 cells assessed as cell survival after 72 hrs by MTT assay; format: functional, cell-based; settings: K562, 72 h; in short: as §3
Clostridium sporogenes = experiment: Antibacterial activity against Clostridium sporogenes ATCC 19404 after 24 hrs by microbroth double dilution method; format: functional; settings: ATCC 19404, 24 h; in short: as §2
Artemia salina = experiment: Cytotoxicity in Brine shrimp assessed as nauplii mortality after 24 hrs; format: organism-based; settings: in vivo
In short: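 Artemia salina eggs hatched in aerated tap water with dried yeast at 18–20 °C under illumination for 48 h, and freshly hatched nauplii were used. Compounds in DMSO (0.01–1 mg) were added to 950 µL artificial seawater containing 10–20 nauplii, with 5% final DMSO. After 24 h under illumination at room temperature, dead and surviving nauplii were counted and statistically analysed.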

MRC5 = experiment: Cytotoxicity against human MRC5 cells assessed as cell survival after 72 hrs by MTT assay; format: cell-based; settings: MRC5, 72 h; in short: as §3
Pseudomonas aeruginosa = experiment: Antibacterial activity against Pseudomonas aeruginosa ATCC 9027 after 24 hrs by microbroth double dilution method; format: functional; settings: ATCC 9027, 24 h; in short: as §2
Salmonella enterica = experiment: Antibacterial activity against Salmonella enterica ATCC 13076 after 24 hrs by microbroth double dilution method; format: functional; settings: ATCC 13076, 24 h; in short: as §2
Candida albicans = experiment: Antifungal activity against Candida albicans ATCC 10231 after 24 hrs by microbroth double dilution method; format: functional; settings: ATCC 10231, 24 h
Micrococcus luteus = experiment: Antibacterial activity against Micrococcus luteus ATCC 4698 after 24 hrs by microbroth double dilution method; format: functional; settings: ATCC 4698, 24 h; in short: as §2
Proteus hauseri = experiment: Antibacterial activity against Proteus hauseri ATCC 13315 after 24 hrs by microbroth double dilution method; format: functional; settings: ATCC 13315, 24 h; in short: as §2
Micrococcus flavus = experiment: Antibacterial activity against Micrococcus flavus ATCC 10240 after 24 hrs by microbroth double dilution method; format: functional; settings: ATCC 10240, 24 h; in short: as §2
HeLa [4] = experiment: Cytotoxicity against human HeLa cells assessed as cell survival after 72 hrs by MTT assay; format: functional, cell-based; in short: as §3
Bacillus subtilis = experiment: Antibacterial activity against Bacillus subtilis ATCC 6633 after 24 hrs by microbroth double dilution method; format: functional; settings: ATCC 6633, 24 h; in short: as §2
HeLa [5] = experiment: Cell cycle arrest in human HeLa cells assessed as reduction in G1 phase at IC50 after 24 hrs using propidium iodide staining by cytofluorometric analysis; format: functional, cell-based; in short: as §1
HeLa [6] = experiment: Cell cycle arrest in human HeLa cells assessed as accumulation at G2/M phase after 24 hrs using propidium iodide staining by cytofluorometric analysis; format: functional, cell-based; in short: as §1
HeLa [7] = experiment: Cell cycle arrest in human HeLa cells assessed as accumulation at sub-G1 phase at 2 time IC50 after 24 hrs using propidium iodide staining by cytofluorometric analysis; format: functional, cell-based; in short: as §1
HeLa [8] = experiment: Cell cycle arrest in human HeLa cells assessed as reduction in G1 phase at 2 time IC50 after 24 hrs using propidium iodide staining by cytofluorometric analysis; format: functional, cell-based; in short: as §1
HeLa [9] = experiment: Cell cycle arrest in human HeLa cells assessed as accumulation at sub-G1 phase after 24 hrs using propidium iodide staining by cytofluorometric analysis; format: functional, cell-based; in short: as §1
HeLa [10] = experiment: Cell cycle arrest in human HeLa cells assessed as accumulation at sub-G1 phase at IC50 after 24 hrs using propidium iodide staining by cytofluorometric analysis; format: functional, cell-based; in short: as §1
HeLa [11] = experiment: Induction of apoptosis in human HeLa cells assessed as accumulation at sub-G1 phase after 24 hrs in presence of caspase-8 inhibitor Z-IETD-FMK using propidium iodide staining by flow cytometric analysis; format: functional, cell-based
HeLa [12] = experiment: Induction of apoptosis in human HeLa cells assessed as accumulation at sub-G1 phase after 24 hrs in presence of caspase-3 inhibitor Z-DEVD-FMK using propidium iodide staining by flow cytometric analysis; format: functional, cell-based
HeLa [13] = experiment: Induction of apoptosis in human HeLa cells assessed as accumulation at sub-G1 phase after 24 hrs using propidium iodide staining by flow cytometric analysis; format: functional, cell-based
HeLa [14] = experiment: Induction of apoptosis in human HeLa cells assessed as accumulation at sub-G1 phase after 24 hrs in presence of caspase-9 inhibitor Z-LEHD-FMK using propidium iodide staining by flow cytometric analysis; format: functional, cell-based

SMILES | MIC (Escherichia coli) | MIC (Staphylococcus aureus) | MIC (Aspergillus brasiliensis) | MIC (Kocuria rhizophila) | pIC50 (A549) | pIC50 (MDA-MB-453) | pIC50 [3] | MIC (Saccharomyces cerevisiae) | pIC50 (K562) | MIC (Clostridium sporogenes) | LC50 (Artemia salina) | pIC50 (MRC5) | MIC (Pseudomonas aeruginosa) | MIC (Salmonella enterica) | MIC (Candida albicans) | MIC (Micrococcus luteus) | MIC (Proteus hauseri) | MIC (Micrococcus flavus) | pIC50 (HeLa [4]) | MIC (Bacillus subtilis) | further results
CSCC[C@H](NC1=CC(=O)C=C(C[C@]2(C)[C@@H](C)CC[C@]3(C)C(C)=CCC[C@@H]23)C1=O)C(=O)O | 42.4 µM (≈ 19.5 µg/mL) | 42.4 µM (≈ 19.5 µg/mL) | 341 µM (≈ 157 µg/mL) | 1360 µM (≈ 625 µg/mL) | 4.33 | 4.59 | 4.71 | 87.8 µM (≈ 40.3 µg/mL) | 4.87 | 170 µM (≈ 77.9 µg/mL) | 147.7 ppm | < 3.70 | 170 µM (≈ 77.9 µg/mL) | 170 µM (≈ 77.9 µg/mL) | < 2.67 µM | 42.4 µM (≈ 19.5 µg/mL) | 341 µM (≈ 157 µg/mL) | 170 µM (≈ 77.9 µg/mL) | 4.86 | 170 µM (≈ 77.9 µg/mL) | Activity (HeLa [1]): Active; Activity (HeLa [2]): Active
CC1=CCC[C@H]2[C@](C)(CC3=CC(=O)C=C(N[C@@H](C(=O)O)C(C)C)C3=O)[C@@H](C)CC[C@]12C | 22.9 µM (≈ 9.81 µg/mL) | 22.9 µM (≈ 9.81 µg/mL) | 164 µM (≈ 70.2 µg/mL) | 1460 µM (≈ 626 µg/mL) | 4.62 | 5.10 | 4.94 | 368 µM (≈ 157 µg/mL) | 5.11 | 91.3 µM (≈ 39.1 µg/mL) | 50.5 ppm | 4.07 | 91.3 µM (≈ 39.1 µg/mL) | 183 µM (≈ 78.1 µg/mL) | < 2.88 µM | 22.9 µM (≈ 9.81 µg/mL) | 183 µM (≈ 78.1 µg/mL) | 91.3 µM (≈ 39.1 µg/mL) | 4.96 | 91.3 µM (≈ 39.1 µg/mL) | Activity (HeLa [1]): Active; Activity (HeLa [5]): Active; Activity (HeLa [2]): Active; Activity (HeLa [6]): Dose-dependent effect; Activity (HeLa [7]): Active; Activity (HeLa [8]): Active; Activity (HeLa [9]): Dose-dependent effect; Activity (HeLa [10]): Active
CC1=CCC[C@H]2[C@](C)(CC3=CC(=O)C=C(N[C@@H](CC(C)C)C(=O)O)C3=O)[C@@H](C)CC[C@]12C | 5.55 µM (≈ 2.45 µg/mL) | 5.55 µM (≈ 2.45 µg/mL) | 1410 µM (≈ 624 µg/mL) | 709 µM (≈ 313 µg/mL) | 4.71 | 4.96 | 4.96 | 176 µM (≈ 77.9 µg/mL) | 4.95 | 44.2 µM (≈ 19.5 µg/mL) | 117 ppm | 4.13 | 88.3 µM (≈ 39 µg/mL) | 88.3 µM (≈ 39 µg/mL) | < 5.54 µM | 11.1 µM (≈ 4.9 µg/mL) | 44.2 µM (≈ 19.5 µg/mL) | 88.3 µM (≈ 39 µg/mL) | 5.11 | 88.3 µM (≈ 39 µg/mL) | Activity (HeLa [5]): Active; Activity (HeLa [11]): inactive; Activity (HeLa [7]): Active; Activity (HeLa [8]): Active; Activity (HeLa [12]): inactive; Activity (HeLa [13]): Active; Activity (HeLa [10]): Active; Activity (HeLa [14]): inactive
CC1=CCC[C@H]2[C@](C)(CC3=CC(=O)C=C(NCCC(=O)O)C3=O)[C@@H](C)CC[C@]12C | 48.8 µM (≈ 19.5 µg/mL) | 24.5 µM (≈ 9.8 µg/mL) | 782 µM (≈ 313 µg/mL) | 393 µM (≈ 157 µg/mL) | 4.57 | 5.48 | 4.69 | 12.2 µM (≈ 4.89 µg/mL) | 4.81 | 393 µM (≈ 157 µg/mL) | 84.3 ppm | 4.09 | 783 µM (≈ 313 µg/mL) | 783 µM (≈ 313 µg/mL) | 195 µM (≈ 77.9 µg/mL) | 48.8 µM (≈ 19.5 µg/mL) | 393 µM (≈ 157 µg/mL) | 783 µM (≈ 313 µg/mL) | 5.05 | 393 µM (≈ 157 µg/mL) | Activity (HeLa [1]): Active; Activity (HeLa [11]): inactive; Activity (HeLa [2]): Active; Activity (HeLa [12]): inactive; Activity (HeLa [13]): Active; Activity (HeLa [14]): inactive
